# NPY2 pot ag: potentiates or activates human NPY-Y2 receptor. P49146. cells expressing NPY-Y2, potentiator/agonist read-out. activation, % at 3.6 µM. 0.45% of 220,000 active; in the data active = activation above about 27%;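 also: cells stimulated with NPY near EC25 plus isoproterenol at EC100; 0% = vehicle plus submaximal agonist and 100% = vehicle plus saturating agonist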
# EP2 modulator: modulates human prostaglandin E2 receptor EP2 signaling | P43116 | EP2-expressing cells, cAMP HTRF FRET, PGE2 co-stimulation | induction, % at 25 µM | 0.83% of 260,000 active;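 active = compounds whose cAMP rise, as percent of the full-agonist control response, exceeds 60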;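 also: rat C6 glioma line stably carrying human EP2 under a CMV promoter; the protocol text gives 20 µM as final concentration; 100% = response of wells given 1 µM PGE2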
# PGE2 EP2 inh: blocks the human prostaglandin E2 receptor EP2 | C6 glioma cells expressing human EP2, cAMP TR-FRET; cells stimulated with saturating PGE2 | inhibition, % at 25 µM | 0.52% of 260,000 active;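 active = percent inhibition above 40 after rounding to a whole number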;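 also: rat C6 glioma host cells with rolipram phosphodiesterase inhibitor present; the protocol text gives 20 µM as final concentration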
# NPY-Y2 antag: blocks the human neuropeptide Y Y2 receptor; P49146; NPY-Y2 expressing cells, antagonist mode; inhibition, % at 2.7 µM; 0.99% of 140,000 active; AID 793; in the data active = inhibition above about 17%;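 also: 0% = vehicle with agonist challenge and 100% = reference antagonist with challenge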
# NPY Y1 blocker: antagonists of human neuropeptide Y receptor Y1. P25929. HEK293-CNG Y1 cells, membrane potential fluorescence; NPY at EC95, then isoproterenol. inhibition, % at 3.6 µM. 1% of 200,000 active;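 active = inhibition above the campaign mean inhibition of all tested compounds plus 3 SD, cut at about 20% in these data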;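 also: 0% = DMSO wells given NPY plus isoproterenol and 100% = isoproterenol alone without NPY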
# Target sequence (P25929 whole entry, looked up): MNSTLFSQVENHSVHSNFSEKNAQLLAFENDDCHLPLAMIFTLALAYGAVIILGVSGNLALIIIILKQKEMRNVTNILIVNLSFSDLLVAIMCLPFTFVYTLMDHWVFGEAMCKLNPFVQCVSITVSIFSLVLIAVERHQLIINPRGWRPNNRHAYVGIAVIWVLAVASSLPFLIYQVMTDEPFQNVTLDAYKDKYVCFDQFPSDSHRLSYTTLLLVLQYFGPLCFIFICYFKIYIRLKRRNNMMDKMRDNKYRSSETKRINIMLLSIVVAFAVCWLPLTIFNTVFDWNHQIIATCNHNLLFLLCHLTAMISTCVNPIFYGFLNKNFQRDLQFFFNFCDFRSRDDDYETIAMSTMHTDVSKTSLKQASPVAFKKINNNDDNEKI
#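 System: HEK293 cells with Y1 receptor plus CNG channel / Probe or stimulus: NPY 25 nM then isoproterenol 1 µM plus Ro 20-1724 25 µM / Compound: one concentration, 3.6 µM, in 0.4% DMSO / Schedule: compound incubation 1 h at room temperature, readout 45 min post-stimulation / Measured by: membrane potential fluorescence / Read-out: % inhibition of NPY effect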
# NPY1 pot ag: human NPY-Y1 potentiation or agonism, primary screen. P25929. NPY-Y1 expressing cells, potentiator/agonist activation. activation, % at 3.6 µM. 0.37% of 220,000 active; in the data active = activation above about 33%, passing the limit was not always enough;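 also: cells stimulated with NPY at EC10 then isoproterenol at EC100; 0% = low agonist plus stimulus and 100% = saturating agonist plus stimulus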
# * marks the source's active call; other numbers are inactive results; . = no result shown; ! = not confirmed by another sample. Rows were chosen to be rich in hits. Some 2.8% of all compounds tested hit in one or more screens of this group.
SMILES,NPY2 pot ag,EP2 modulator,PGE2 EP2 inh,NPY-Y2 antag,NPY Y1 blocker,NPY1 pot ag
CCN1CCN(c2ncnc3sc4c(c23)CCC4)CC1,.,-27.6,12.8,.,.,.
COc1ccccc1C(c1nnnn1Cc1ccccc1)N1CCN(C2CCCC2)CC1 (stereo not drawn),-4.8,-16.4,13.6,8.5,6.0,-24.5
CCOc1cc(NC(=S)NCc2ccco2)c(OCC)cc1NC(=O)c1ccccc1,.,54.0,6.1,.,.,.
O=C(c1nc2ccccc2s1)C1CCN(C(=O)c2ccco2)CC1,.,-56.1,.,.,.,.
NC(=O)c1cn(-c2ccccc2)nc1-c1cc2ccccc2oc1=O,-12.3,98.2*,-0.2,0.2,2.7,-48.1
COc1ccc(OCC(O)CNC(=O)c2cccs2)cc1 (stereo not drawn),7.6,-10.7,12.4,.,.,2.5
Cc1cccc(/C=N/NC(=O)NC2CCCCC2)c1,2.5,62.7*,5.5,3.5,4.5,-21.9
CC(NC(=O)CCCSc1nc(-c2ccco2)cc(C(F)(F)F)n1)c1ccccc1 (stereo not drawn),.,-125.2,42.3*,.,.,.
CC(C)Cn1c(N)c(C(=O)COC(=O)CCc2nc3ccccc3s2)c(=O)n(C)c1=O,26.3,-52.4,4.9,.,20.4*,1.0
Oc1ccc(-c2nc3cnccn3c2NCc2ccccc2)c(O)c1,.,-61.5,.,.,.,.
Clc1cccc(Nc2nc(-c3cccnc3)cs2)c1,29.7*,26.4,15.6,.,-13.2,46.7*
COc1ccc2c(c1)C(C)=CC(C)(C)N2C(=O)C(C)N1C(=O)c2ccccc2C1=O (stereo not drawn),-19.1,45.9,5.8,4.3,10.3,4.2
CCC(C)(C)n1nnnc1C(c1cc2cc(C)cc(C)c2[nH]c1=O)N1CCCC(C)C1 (stereo not drawn),.,85.8*,10.3,.,.,.
COC(=O)[C@H]1CN(C(=O)c2snnc2C)C[C@@H]1c1ccc(F)cc1,.,-13.7,.,.,.,.
O=C1c2ccccc2C(=O)c2c(NC3CCCCC3)ccc(Nc3ccc(S(=O)(=O)O)cc3)c21,.,-14.5,71.0*,.,.,.
CCOC(=O)C(C)(C)N(Cc1ccc(C)cc1)S(=O)(=O)c1ccc(Cl)c([N+](=O)[O-])c1,50.9*,5.6,5.8,0.1,0.0,75.9*
CCCCN(CCCC)CC(O)CN(c1cc([N+](=O)[O-])ccc1OC)S(=O)(=O)c1ccccc1 (stereo not drawn),-4.4,-0.1,8.8,19.7*,23.1*,-28.2
CC1CC(=O)NN=C1c1ccc(N)c([N+](=O)[O-])c1 (stereo not drawn),-18.3,9.8,1.6,77.9*,64.9*,-68.7
CCN(CC)Cc1ccc(C(=O)N2CCn3c(nnc3C3CC3)C2)o1,.,-34.4,9.3,.,.,.
CCN(CC)S(=O)(=O)c1ccc(S(=O)(=O)N2CCN(c3ccccc3F)CC2)cc1,.,-15.0,9.7,.,.,.
COc1cc2ncc(C(=O)c3ccccc3)c(N3CCN(Cc4ccccc4)CC3)c2cc1OC,-58.1,85.5*,7.1,.,.,-21.1
O=C(Nc1ccc(CN2CCOCC2)cc1)c1ccc(-c2cc(Cl)ccc2Cl)o1,-46.4,-39.3,59.2*,12.2,5.0,-30.0
CC1(c2ccccc2NC(=O)c2cccs2)CC1,.,64.9*,9.9,.,.,.
Brc1ccc(-c2cnc(-c3cccs3)o2)cc1,-52.7,61.0*!,6.0,4.9,4.2,-8.9
CC1(C)CC[C@]2(CO)[C@@H](O)C[C@]3(C)C(=CCC4[C@@]5(C)CC[C@H](O)C(C)(C)C5CC[C@]43C)[C@@H]2C1 (stereo partly drawn),.,.,52.6*,.,.,.
SMILES,NPY2 pot ag,EP2 modulator,PGE2 EP2 inh,NPY-Y2 antag,NPY Y1 blocker,NPY1 pot ag
CCC(C(=O)Nc1cccc(C(F)(F)F)c1)c1ccccc1 (stereo not drawn),-13.9,-9.0,6.1,7.0,20.3*,-6.5
c1ccc(B2OC[C@@H]3OB(c4ccccc4)O[C@H]([C@@H]4COB(c5ccccc5)O4)[C@H]3O2)cc1,.,12.7,40.7*,.,.,.
COc1cccc(NC(=O)CSc2nnc3c(n2)[nH]c2ccc(OC)cc23)c1,.,-82.8,6.0,.,.,.
O=C(c1cccnc1)C1CCN(C(=O)Cc2ccsc2)CC1,.,3.0,.,.,.,.
CCN1CCN(c2oc(COc3ccc(Cl)cc3)nc2C#N)CC1,-46.0,-18.5,3.7,.,.,-17.9
COc1ccc2nc(C)cc(SCC(=O)NCc3ccccc3)c2c1,.,-66.8,9.8,.,.,.
S=c1[nH]nc(-c2ccco2)n1Cc1ccccc1,-4.5,36.8,9.8,2.6,-5.2,-17.9
Cc1ccc(CNCC(O)(c2ccc(F)cc2)c2ccc(F)cc2)cc1,-31.3,11.7,5.8,18.6*,23.1*,-58.7
COc1ccc(N(CCc2ccccn2)S(=O)(=O)c2cn(C)nc2C)cc1,.,-61.3,4.0,.,.,.
NC(=O)Cn1c(-c2nonc2N)nc2ccccc21,-15.0,-1.4,6.9,.,-2.9,5.1
CC(=O)O[C@H]1CC[C@]2(C)C3CC(=O)[C@]4(C)C(C(C)=O)=CCC4C3CC[C@H]2C1 (stereo partly drawn),.,47.7,11.7,.,.,.
CC1(c2ccccc2)CC(C)(C)N2C(=O)Cc3cccc1c32 (stereo not drawn),8.7,61.8*,4.8,.,5.7,-5.2
Cc1ccc(OCC(=O)Nc2ccc([N+](=O)[O-])cn2)cc1C,-8.2,.,8.9,9.1,24.5*,-32.6
CC1(C)CC(=O)C2=C(C1)Nc1ccccc1NC2c1cc(O)ccc1O (stereo not drawn),.,-88.4,47.4*,.,.,.
COCCn1c(N)c(C(=O)NCC2CCCO2)c2nc3ccccc3nc21 (stereo not drawn),1.0,-13.2,19.7,4.9,2.0,-17.9
CCN(CC)CC[n+]1ccc2c(C)c3[nH]c4ccccc4c3c(C)c2c1,.,-41.5,58.2*,.,.,.
O=S1(=O)CC2NC(=S)N(c3cccc(Br)c3)C2C1 (stereo not drawn),0.8,70.4*,5.9,.,.,3.1
N=C(N)SCCc1ccccn1,.,7.0,43.8*!,.,.,.
O=C(Nc1ccc(F)cc1)N1CCCC(c2nc(-c3cccnc3)n[nH]2)C1 (stereo not drawn),.,-10.9,.,.,.,.
Cc1ccccc1NC(=O)c1sc(Cl)nc1C,-2.0,2.7,7.2,3.1,-2.6,6.0
CCOC(=O)c1oc2ccccc2c1CSc1nnc(-c2ccco2)o1,-2.5,44.4,0.1,7.7,11.9,-6.6
CCC(Oc1ccccc1)C(=O)Nc1nncs1 (stereo not drawn),.,-3.9,7.4,.,.,.
O=[N+]([O-])c1cccc(-c2csc(N/N=C/c3cccc(O)c3)n2)c1,22.1,-59.9,99.4*,.,1.2,28.0
COc1ccc2cc(CN(CCN3CCOCC3)Cc3cccnc3)c(OC)nc2c1,.,-0.3,8.3,.,.,.
COc1cc(/C=C2\SC(=S)N(CCC(=O)Nc3ccc(F)cc3)C2=O)cc(OC)c1OC,.,-28.7,14.4,.,.,.
C[C@H]1CCCC2(CC[N+](C)(CCC[N+](C)(C)C)CC2)C1 (stereo partly drawn),.,8.5,48.1*,.,.,.
Cc1cc(N(CCO)CCO)ccc1N=Nc1cc(F)ccc1F,69.0*,-38.7,7.0,.,-16.9,62.3*
Cc1ccc(S(=O)(=O)N2CCN(C)CC2)cc1-c1nnc2c3ccccc3c(C)nn12,-3.5,17.5,6.5,40.1*,36.8*,-39.5
CN1[C@@H](C(=O)NCc2ccccn2)C[C@@H](c2ccco2)NS1(=O)=O,.,0.0,.,.,.,.
